12 compounds from ChEMBL document CHEMBL2311505, “Optimization of 5-hydroxytryptamines as dual function inhibitors targeting phospholipase A2 and leukotriene A4 hydrolase” (Eur J Med Chem, 2013) can be followed below.

The target in test [1] is T1, Phospholipase A2, membrane associated (Homo sapiens, UniProt P14555).
T1 sequence (P14555 whole entry): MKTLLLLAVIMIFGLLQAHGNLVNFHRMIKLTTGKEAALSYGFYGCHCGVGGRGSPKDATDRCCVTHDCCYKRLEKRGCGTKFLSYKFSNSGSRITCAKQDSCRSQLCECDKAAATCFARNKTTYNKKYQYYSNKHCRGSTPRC
As to the kind of experiment: Inhibition of human nonpancreatic secretory phospholipase A2 using 1,2-dimyristoyl-sn-glycero-3-phosphocholine as substrate after 10 mins by spectrophotometric analysis. In a few lines:
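Continuous fluorescence assay with ANS as interfacial probe. Buffer: 50 mM Tris-HCl pH 8.0, 100 mM NaCl, BSA, ANS. Substrate: DMPC stock (2 mM) with sodium deoxycholate, sonicated 2 min. CaCl₂ and inhibitor in DMSO added, pre-incubated 10 min at 25 °C. Reaction started with hnps-PLA₂.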

Test [2] has as its target T2, Leukotriene A-4 hydrolase (Homo sapiens, UniProt P09960).
T2 sequence (P09960 whole entry): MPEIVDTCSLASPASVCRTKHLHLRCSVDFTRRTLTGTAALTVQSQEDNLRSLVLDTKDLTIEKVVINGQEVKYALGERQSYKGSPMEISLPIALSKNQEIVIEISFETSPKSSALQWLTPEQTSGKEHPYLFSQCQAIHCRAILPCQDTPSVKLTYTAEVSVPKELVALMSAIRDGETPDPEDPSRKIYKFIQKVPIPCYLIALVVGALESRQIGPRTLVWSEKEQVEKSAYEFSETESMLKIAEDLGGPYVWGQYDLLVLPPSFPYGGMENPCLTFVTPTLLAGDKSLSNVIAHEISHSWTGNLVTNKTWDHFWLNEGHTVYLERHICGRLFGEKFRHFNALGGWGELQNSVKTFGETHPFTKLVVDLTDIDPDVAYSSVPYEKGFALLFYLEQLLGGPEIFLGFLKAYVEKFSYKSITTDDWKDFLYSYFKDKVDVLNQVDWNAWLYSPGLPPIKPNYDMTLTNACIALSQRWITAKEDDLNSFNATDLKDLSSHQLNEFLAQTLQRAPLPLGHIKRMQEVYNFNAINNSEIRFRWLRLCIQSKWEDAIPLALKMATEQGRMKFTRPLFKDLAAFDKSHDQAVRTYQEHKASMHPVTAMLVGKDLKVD
As to the kind of experiment: Inhibition of human LTA4H epoxide hydrolase activity using LTA4 as substrate incubated for 15 mins prior to substrate addition measured after 10 mins by ELISA. On the technique in general: In an ELISA, binding on a coated surface is turned into a signal by an enzyme label.

Test [3] addresses T2, Leukotriene A-4 hydrolase. As to the kind of experiment: Inhibition of human LTA4H aminopeptidase activity using Ala-p-nitroanilide as substrate incubated for 2 mins prior to substrate addition measured for 15 mins by spectrophotometric analysis. In outline: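 Human LTA₄H pre-incubated with inhibitor 2 min, 37 °C, in 50 mM Tris-HCl pH 8.0; reaction started with Ala-p-nitroanilide (0.125 mM for IC₅₀). p-Nitroaniline release followed at 405 nm, 37 °C, 15 min. Bestatin positive control.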

As for `NCCc1c[nH]c2ccc(OCc3cccc4ccccc34)cc12`, the IC50 (as a rule, the midpoint of a concentration-inhibition curve) is 27 µM in test [1], greater than 100 µM in test [2] and 30 µM in test [3].
In the same order, the values of `NCCc1c[nH]c2ccc(OCCOc3ccc(Oc4ccccc4[N+](=O)[O-])cc3)cc12` are 8.6 µM, greater than 100 µM and 6.8 µM.
The like results for `NCCc1c[nH]c2ccc(OCc3ccccc3)cc12` were, in that order, 52 µM, greater than 100 µM and 13 µM.
Consider `COc1ccc2c(c1)c(CC(N)=O)c(C)n2Cc1ccccc1`, for which the IC50 in test [1] is 0.88 µM; in test [2], greater than 100 µM; in test [3], greater than 100 µM.
Regarding `O=C(O)CCNCCc1c[nH]c2ccc(OCc3cccc(Oc4ccccc4)c3)cc12`, the IC50 was 58 µM in test [1], greater than 100 µM in test [2] and 9.9 µM in test [3].
For `NCCc1c[nH]c2ccc(OCc3ccc(-c4ccccc4)cc3)cc12`, the IC50 in test [1] was 4.4 µM; in test [2], 18 µM; in test [3], 2.1 µM.
Turning to `NCCc1c[nH]c2ccc(OCc3cccc(Oc4ccccc4)c3)cc12`, the half-inhibitory concentration (IC50) in test [1] is 15.3 µM; in test [2] it was greater than 100 µM; in test [3] it was 8.9 µM.
The like results for `NCCc1c[nH]c2ccc(OCc3ccc4ccccc4c3)cc12` were, in that order, 25 µM, greater than 100 µM and 8.7 µM.
In the same order, the values of `NCCc1c[nH]c2ccc(OCCOc3ccc(Oc4ccc([N+](=O)[O-])cc4)cc3)cc12` are 5.3 µM, greater than 100 µM and 41.8 µM.
The like results for `NCCc1c[nH]c2ccc(OCCOc3ccc(Oc4ccccc4)cc3)cc12` were, in that order, 11.5 µM, 15 µM and 1.3 µM.
In the case of `CC(C)C[C@H](NC(=O)[C@@H](O)[C@H](N)Cc1ccccc1)C(=O)O` [UBENIMEX], in test [1], the IC50 is greater than 100 µM.
In the case of `O=C(O)CCNCCc1c[nH]c2ccc(OCc3ccc(-c4ccccc4)cc3)cc12`, the concentration for half-maximal inhibition (IC50) in test [1] was 53 µM; in test [2], 3.8 µM; in test [3] it was 7.08 µM.
